Data as given in ChEMBL document CHEMBL1137767, “2-(3-Aryl-2-propenoyl)-3-methylquinoxaline-1,4-dioxides: a novel cluster of tumor-specific cytotoxins which reverse multidrug resistance” (Bioorg Med Chem, 2009).
Calls of active or inactive are those of the source. No cut-off for these calls is given here.

What was measured:
[1] = molecular target: T1, ATP-dependent translocase ABCB1 (Homo sapiens, UniProt P08183); experiment: Reversal of P-glycoprotein-mediated multidrug resistance in human MDR1 gene transfected mouse L5178Y cells assessed as fluorescence activity ratio at 200 uM by rhodamine 123 accumulation assay; assay type: cell-based
How it was run: (§1)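 Murine L-5178Y lymphoma cells transfected with human MDR1 gene (P-gp-overexpressing), alongside parental cells, treated or untreated with compound; rhodamine 123 accumulation measured by fluorescence; FAR = ratio of fluorescence intensity in treated versus untreated cells, values above 1 taken as MDR reversal.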

LOX IMVI = experiment: Growth inhibition of human LOXIMVI cells at 10 uM; assay type: functional, cell-based
How it was run: (§2)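 Human tumor cell line panel (59 lines across leukemia, melanoma, non-small cell lung, colon, CNS, ovarian, renal, prostate, breast) treated at a single 10 uM concentration; growth inhibition recorded per line.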

NCI-H23 = experiment: Growth inhibition of human NCI-H23 cells at 10 uM; assay type: functional, cell-based; how it was run: as §2
HCT-116 = experiment: Growth inhibition of human HCT116 cells at 10 uM; assay type: functional, cell-based; how it was run: as §2
DU-145 = experiment: Growth inhibition of human DU145 cells at 10 uM; assay type: functional, cell-based; how it was run: as §2
A498 = experiment: Growth inhibition of human A498 cells at 10 uM; assay type: functional, cell-based; how it was run: as §2
Hs-578T = experiment: Growth inhibition of human Hs 578T cells at 10 uM; assay type: functional, cell-based; how it was run: as §2
HOP-92 = experiment: Growth inhibition of human HOP92 cells at 10 uM; assay type: functional, cell-based; how it was run: as §2
U-251 = experiment: Growth inhibition of human U251 cells at 10 uM; assay type: functional, cell-based; how it was run: as §2
MCF7 = experiment: Growth inhibition of human MCF7 cells at 10 uM; assay type: functional, cell-based; how it was run: as §2
SF-295 = experiment: Growth inhibition of human SF295 cells at 10 uM; assay type: functional, cell-based; how it was run: as §2
NCI-H522 = experiment: Growth inhibition of human NCI-H522 cells at 10 uM; assay type: functional, cell-based; how it was run: as §2
[2] = molecular target: T1, ATP-dependent translocase ABCB1; experiment: Reversal of P-glycoprotein-mediated multidrug resistance in human MDR1 gene transfected mouse L5178Y cells assessed as fluorescence activity ratio at 20 uM by rhodamine 123 accumulation assay; assay type: cell-based; how it was run: as §1
OVCAR-8 = experiment: Growth inhibition of human OVCAR8 cells at 10 uM; assay type: functional, cell-based; how it was run: as §2
NCI/ADR-RES = experiment: Growth inhibition of human NCI/ADR-RES cells at 10 uM; assay type: functional, cell-based; how it was run: as §2
SNB-75 = experiment: Growth inhibition of human SNB75 cells at 10 uM; assay type: functional, cell-based; how it was run: as §2
CCRF-CEM [3] = experiment: Growth inhibition of human CCRF-CEM cells at 10 uM; assay type: functional, cell-based; how it was run: as §2
HL-60 [4] = experiment: Growth inhibition of human HL60 cells at 10 uM; assay type: functional, cell-based; how it was run: as §2
K562 = experiment: Growth inhibition of human K562 cells at 10 uM; assay type: functional, cell-based; how it was run: as §2
[5] = Growth inhibition of human Molt4/C8 cells after 3 days; assay type: functional, cell-based; conditions: MOLT-4, 72 h
How it was run: (§3)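 Human CEM and Molt 4/C8 T-lymphocytes were grown for three days with or without serial dilutions of the compound. IC50 is the concentration that inhibits cell growth by 50%.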

HSC-2 = experiment: Cytotoxicity against human HSC2 cells after 48 hrs; assay type: functional; conditions: HSC-2, 48 h
HCT-15 = experiment: Growth inhibition of human HCT15 cells at 10 uM; assay type: functional, cell-based; how it was run: as §2
PC-3 = experiment: Growth inhibition of human PC3 cells at 10 uM; assay type: functional, cell-based; how it was run: as §2
CAKI-1 = experiment: Growth inhibition of human Caki1 cells at 10 uM; assay type: functional, cell-based; how it was run: as §2
EKVX = experiment: Growth inhibition of human EKVX cells at 10 uM; assay type: functional, cell-based; how it was run: as §2
OVCAR-3 = experiment: Growth inhibition of human OVCAR-3 cells at 10 uM; assay type: functional, cell-based; how it was run: as §2
UO-31 = experiment: Growth inhibition of human UO31 cells at 10 uM; assay type: functional, cell-based; how it was run: as §2
[6] = Cytotoxicity against human HPC cells after 48 hrs; assay type: cell-based
M14 = experiment: Growth inhibition of human M14 cells at 10 uM; assay type: functional, cell-based; how it was run: as §2
IGROV-1 = experiment: Growth inhibition of human IGROV1 cells at 10 uM; assay type: functional, cell-based; how it was run: as §2
CCRF-CEM [7] = experiment: Growth inhibition of human CEM cells after 3 days; assay type: functional, cell-based; conditions: 72 h; how it was run: as §3
HSC-3 = experiment: Cytotoxicity against human HSC3 cells after 48 hrs; assay type: functional; conditions: HSC-3, 48 h
HCC 2998 = experiment: Growth inhibition of human HCC2998 cells at 10 uM; assay type: functional, cell-based; how it was run: as §2
HL-60 [8] = experiment: Cytotoxicity against human HL60 cells after 48 hrs; assay type: functional; conditions: HL-60, 48 h
UACC-62 = experiment: Growth inhibition of human UACC62 cells at 10 uM; assay type: functional, cell-based; how it was run: as §2
RPMI8266 = experiment: Growth inhibition of human […] cells at 10 uM; assay type: functional, cell-based; how it was run: as §2
[9] = Cytotoxicity against human HPLF cells after 48 hrs; assay type: cell-based
T47D = experiment: Growth inhibition of human T47D cells at 10 uM; assay type: functional, cell-based; how it was run: as §2
MDA-MB-435 = experiment: Growth inhibition of human MDA-MB-435 cells at 10 uM; assay type: functional, cell-based; how it was run: as §2
A549 = experiment: Growth inhibition of human A549 cells at 10 uM; assay type: functional, cell-based; how it was run: as §2
MDA-MB-468 = experiment: Growth inhibition of human MDA-MB-468 cells at 10 uM; assay type: functional, cell-based; how it was run: as §2
NCI-H460 = experiment: Growth inhibition of human NCI-H460 cells at 10 uM; assay type: functional, cell-based; how it was run: as §2
OVCAR-4 = experiment: Growth inhibition of human OVCAR4 cells at 10 uM; assay type: functional, cell-based; how it was run: as §2
RXF 393 = experiment: Growth inhibition of human RXF393 cells at 10 uM; assay type: functional, cell-based; how it was run: as §2
SW-620 = experiment: Growth inhibition of human SW620 cells at 10 uM; assay type: functional, cell-based; how it was run: as §2
[10] = Cytotoxicity against human HGF cells after 48 hrs; assay type: cell-based
HSC-4 = experiment: Cytotoxicity against human HSC4 cells after 48 hrs; assay type: functional; conditions: HSC-4, 48 h

T1 sequence (P08183 whole entry): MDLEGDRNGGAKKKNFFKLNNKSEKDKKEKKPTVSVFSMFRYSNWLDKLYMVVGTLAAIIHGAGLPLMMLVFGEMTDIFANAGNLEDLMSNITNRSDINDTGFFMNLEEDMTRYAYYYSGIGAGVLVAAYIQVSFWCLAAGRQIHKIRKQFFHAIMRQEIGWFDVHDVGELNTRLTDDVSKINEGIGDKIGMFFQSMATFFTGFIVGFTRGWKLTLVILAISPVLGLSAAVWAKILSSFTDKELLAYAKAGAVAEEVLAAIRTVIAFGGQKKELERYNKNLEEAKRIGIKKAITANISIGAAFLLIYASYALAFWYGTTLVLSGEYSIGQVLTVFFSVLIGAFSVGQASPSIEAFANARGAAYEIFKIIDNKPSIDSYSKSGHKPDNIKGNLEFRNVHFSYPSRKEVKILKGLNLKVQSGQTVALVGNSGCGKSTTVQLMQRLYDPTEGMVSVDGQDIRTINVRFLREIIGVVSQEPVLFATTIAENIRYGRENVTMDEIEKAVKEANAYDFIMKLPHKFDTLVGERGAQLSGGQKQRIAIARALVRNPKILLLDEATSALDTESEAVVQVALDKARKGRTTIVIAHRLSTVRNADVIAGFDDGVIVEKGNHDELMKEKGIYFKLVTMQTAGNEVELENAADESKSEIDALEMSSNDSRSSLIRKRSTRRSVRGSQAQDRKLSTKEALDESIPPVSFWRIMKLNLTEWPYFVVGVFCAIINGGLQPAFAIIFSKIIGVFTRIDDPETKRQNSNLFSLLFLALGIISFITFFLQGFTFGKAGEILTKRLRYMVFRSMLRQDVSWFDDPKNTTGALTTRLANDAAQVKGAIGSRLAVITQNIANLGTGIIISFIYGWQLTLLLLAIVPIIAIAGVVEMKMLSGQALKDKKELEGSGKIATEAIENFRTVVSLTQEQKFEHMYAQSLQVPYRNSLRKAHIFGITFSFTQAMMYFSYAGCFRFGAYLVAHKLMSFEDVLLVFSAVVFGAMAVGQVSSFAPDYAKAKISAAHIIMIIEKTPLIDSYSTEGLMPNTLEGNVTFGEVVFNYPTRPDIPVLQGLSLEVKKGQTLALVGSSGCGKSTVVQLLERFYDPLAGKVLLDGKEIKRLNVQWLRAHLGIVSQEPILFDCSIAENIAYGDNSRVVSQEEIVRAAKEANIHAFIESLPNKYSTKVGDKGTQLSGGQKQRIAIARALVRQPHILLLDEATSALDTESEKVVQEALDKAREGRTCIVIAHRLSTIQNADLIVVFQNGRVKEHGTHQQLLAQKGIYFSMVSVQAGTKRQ

COc1ccc(/C=C/C(=O)c2c(C)[n+]([O-])c3ccccc3[n+]2[O-])cc1OC
Ratio [1]: 23 | growth inhibition (GI) (LOX IMVI): Active | growth inhibition (GI) (NCI-H23): Active | growth inhibition (GI) (HCT-116): Active | growth inhibition (GI) (DU-145): Active | growth inhibition (GI) (A498): Active | growth inhibition (GI) (Hs-578T): Active | growth inhibition (GI) (HOP-92): Active | growth inhibition (GI) (U-251): Active | growth inhibition (GI) (MCF7): Active | growth inhibition (GI) (SF-295): Active | growth inhibition (GI) (NCI-H522): Active | Ratio [2]: 5.01 | growth inhibition (GI) (OVCAR-8): Active | growth inhibition (GI) (NCI/ADR-RES): Active | growth inhibition (GI) (SNB-75): Active | growth inhibition (GI) (CCRF-CEM [3]): Active | growth inhibition (GI) (HL-60 [4]): Active | growth inhibition (GI) (K562): Active | IC50 [5]: 18.5 µM | CC50 (HSC-2): 25 µM | growth inhibition (GI) (HCT-15): Active | growth inhibition (GI) (PC-3): Active | growth inhibition (GI) (CAKI-1): Active | growth inhibition (GI) (EKVX): Active | growth inhibition (GI) (OVCAR-3): Active | growth inhibition (GI) (UO-31): Active | CC50 at 48 h [6]: 142 µM | growth inhibition (GI) (M14): Active | growth inhibition (GI) (IGROV-1): Active | IC50 (CCRF-CEM [7]): 19.2 µM | CC50 (HSC-3): 31 µM | growth inhibition (GI) (HCC 2998): Active | CC50 (HL-60 [8]): 14 µM | growth inhibition (GI) (UACC-62): Active | growth inhibition (GI) (RPMI8266): Active | CC50 at 48 h [9]: 156 µM | growth inhibition (GI) (T47D): Active | growth inhibition (GI) (MDA-MB-435): Active | growth inhibition (GI) (A549): Active | growth inhibition (GI) (MDA-MB-468): Active | growth inhibition (GI) (NCI-H460): Active | growth inhibition (GI) (OVCAR-4): Active | growth inhibition (GI) (RXF 393): Active | growth inhibition (GI) (SW-620): Active | CC50 at 48 h [10]: 117 µM | CC50 (HSC-4): 38 µM
